Bioassay records (PubChem BioAssay)
Ins promoter up = MIN6 insulin promoter up-regulation; MIN6 insulin promoter-GFP reporter, high-content imaging; hits give high values; z-score at 5 µM; actives 0.3% (n = 190,000); AID 1625;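 active = z-score above 3 at 5 µM with at least 500 cells counted in the well; inconclusive = wells under 500 cells, flagged as cytotoxic or low count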
Dynein transport = blocks dynein driven cargo transport along microtubules; 3617.4 mouse cells, GR-EGFP nuclear translocation imaging; test concentration mostly 20 µM; stimulated with dexamethasone, 1 µM; hits give low values; z-score, hits read low; actives 0.47% (n = 220,000); AID 1381;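 active = plate z-score of nuclear minus cytoplasmic receptor signal below a set negative limit, without overly bright fluorescence or cell loss, cut at about -3.5 in these data, passing the limit was not always enough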;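 note: z-score of nuclear minus cytoplasmic ring GR-EGFP intensity difference per well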
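Buffer or medium: tet-free, stripped-serum medium; Also added: dexamethasone, 1.0 µM final; Technique: high-content fluorescence imaging after fixation; Times: 48 h induction, 1 h compound, 30 min dex at 37 °C; Read-out: per-cell GR-EGFP intensity, nucleus versus surrounding cytoplasmic ring, well-averaged.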
Insulin prom inh = TRM-6 insulin promoter activity inhibition. TRM-6 cells (human fetal islet line), insulin promoter-eGFP reporter, imaging; reporter expression induced with tamoxifen. inhibition, % at 2 µM. actives 0.9% (n = 130,000);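 active = inhibition above the mean plus 3 SD, with well images judged a real hit on visual review, cut at about 60% in these data, passing the limit was not always enough; inconclusive = inhibition over the cutoff but images rejected on review; inactive = inhibition not above the cutoff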
Autophagy mod = alters autophagy in cells | calls only at 10 µM (by protocol) | actives 0.98% (n = 190,000) | MEF GFP-LC3 puncta imaging; test concentration mostly 10 µM;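 active = percentage of spot-positive cells more than 3 SD above its plate mean, without a fluorescence outlier flag or 80% toxicity; inconclusive = no clear call, values can overlap the other calls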
Numbers stand for hits. This is a sample that favours compounds with a hit; in the whole collection about 2% have one here.

Screening COc1ccccc1NC(=O)Nc1ccccc1N1CCOCC1 returned Ins promoter up inactive and Dynein transport inactive.
For C/C(CC(=O)Nc1cccc2c1CCCC2)=N\NC=O the results were Ins promoter up inactive, Dynein transport inactive and Autophagy mod inactive.
For Cc1nc2c3cc(Cl)ccc3n(CCN3CCCCC3)c2s1 the results were Ins promoter up inactive, Dynein transport inactive, Insulin prom inh inactive and Autophagy mod active.
COc1cccc(C(=O)CN2C(=O)C(C)(C)Oc3ccc(C(=O)N4CCCCCC4)cc32)c1 was read as Ins promoter up 3.58, Dynein transport inactive, Insulin prom inh inactive and Autophagy mod inactive.
For CCC(C(=O)OCC(=O)Nc1cccc(S(=O)(=O)NC2=NCCCCC2)c1)c1ccccc1 (stereo not drawn) the results were Ins promoter up 4, Dynein transport inactive and Autophagy mod inactive.
For CC(=O)NS(=O)(=O)c1ccc(NC(=S)NC(=O)Cc2ccccc2)cc1 the results were Ins promoter up inactive, Dynein transport inactive and Autophagy mod inactive.
Cc1ccc(NC(=O)Cn2nnc(-c3ccccc3NC(=O)c3cccs3)n2)cc1 was read as Ins promoter up inactive, Dynein transport inactive, Insulin prom inh inactive and Autophagy mod active.
Screening COc1cc2c(cc1C1NC(=S)NC(C)=C1C(N)=O)CCCC2 (stereo not drawn) returned Ins promoter up inactive, Dynein transport inactive, Insulin prom inh inactive and Autophagy mod inactive.
`COc1ccc(C2C3=C(N=C4SCC(=O)N42)c2ccccc2CC3)cc1OC` (stereo not drawn) gave Ins promoter up inactive, Dynein transport inactive, Insulin prom inh inactive and Autophagy mod inactive.
Screening CCC1CCCCN1S(=O)(=O)c1ccc2c(c1)CCN2C(=O)C1CCC1 (stereo not drawn) returned Ins promoter up inactive, Dynein transport inactive, Insulin prom inh inactive and Autophagy mod inactive.
For CSc1nc(-c2ccco2)nn1C(=O)Cc1ccccc1 the results were Ins promoter up inactive, Dynein transport inactive, Insulin prom inh inactive and Autophagy mod active.
For Cc1cccc(NC(=S)NC(=O)C(c2ccccc2)c2ccccc2)n1 the results were Dynein transport inactive, Insulin prom inh 72 and Autophagy mod inactive.
For CCOc1ccccc1N1CCN(CC(=O)N(CC(C)C)c2c(N)n(CC(C)C)c(=O)[nH]c2=O)CC1 the results were Ins promoter up inactive, Dynein transport inactive, Insulin prom inh inactive and Autophagy mod inactive.
For COc1cccc(N(C(=O)CS(=O)CC(=O)Nc2ccc(F)cc2)C(C(=O)NC2CCCCC2)c2cccs2)c1 (stereo not drawn) the results were Ins promoter up inactive, Dynein transport inactive, Insulin prom inh inactive and Autophagy mod inactive.
`CCc1ccc2oc(-c3cc(N)cc(C)c3O)nc2c1` gave Ins promoter up inactive, Dynein transport inactive, Insulin prom inh inactive and Autophagy mod active.
`CCOC(=O)Cn1c2ccc(F)cc2c2nc(C)sc21` gave Ins promoter up 3.68, Dynein transport inactive, Insulin prom inh inactive and Autophagy mod inactive.
`COc1ccc2cc3[n+](cc2c1OC)CCc1cc2c(cc1-3)OCO2` gave Ins promoter up inconclusive, Dynein transport inactive, Insulin prom inh 67 and Autophagy mod inactive.
Screening Nc1nc(SCc2ccc(Cl)cc2Cl)nc2nc3c(cc12)CCCC3 returned Ins promoter up inactive, Dynein transport inactive, Insulin prom inh inactive and Autophagy mod active.
For O=C(N/C(=C/c1ccc(Cl)cc1)c1nc2ccccc2[nH]1)c1ccco1 the results were Ins promoter up inactive, Dynein transport inactive and Autophagy mod inactive.
Screening CCn1nnc2sc3c(c2c1=O)CCC(C)C3 (stereo not drawn) returned Ins promoter up 3.6, Dynein transport inactive, Insulin prom inh 78 and Autophagy mod inactive.
Screening O=C1Nc2ccccc2/C1=N\c1sc2c(c1C(=O)Nc1ccccc1)CCCC2 returned Ins promoter up inactive, Dynein transport inactive, Insulin prom inh inactive and Autophagy mod active.
`N#CCCn1cc(/C=N/O)c(-c2ccccc2)n1` gave Dynein transport inactive, Insulin prom inh inactive and Autophagy mod inactive.
For COc1ccc(-c2ccc(CO)o2)cc1N the results were Ins promoter up inactive, Dynein transport inactive and Autophagy mod active.
Screening COc1ccc(C2=NOC(C(=O)Nc3cc(Br)ccc3O)C2)cc1OC (stereo not drawn) returned Ins promoter up inactive, Dynein transport inactive, Insulin prom inh 74 and Autophagy mod inactive.
Cc1ccc2c(c1)c1ccc3c(c1n2C)C(=O)C=CC3=O was read as Dynein transport -6.9.
For CCC(Sc1nc2cc3c(cc2c(=O)n1Cc1ccco1)OCO3)C(=O)Nc1cccc(OC)c1 (stereo not drawn) the results were Ins promoter up inactive, Dynein transport inactive, Insulin prom inh inactive and Autophagy mod active.
Screening CSCCCNC(=S)Nc1cccc(S(=O)(=O)NC2=NCCC2)c1 returned Ins promoter up inactive, Dynein transport inactive and Autophagy mod active.
CC1CN(C)C(C)c2c1oc1ccc(N)cc21 (stereo not drawn) was read as Ins promoter up inactive, Dynein transport inactive, Insulin prom inh inactive and Autophagy mod inactive.
Cc1ccc(OCCn2c(NC(=O)c3ccco3)nc3ccccc32)cc1 was read as Ins promoter up inactive, Dynein transport inactive and Autophagy mod inactive.
For O=C(CCN1CCN(c2ccccc2)CC1)Nc1ccc(Cl)cc1 the results were Ins promoter up inactive, Dynein transport inactive, Insulin prom inh inactive and Autophagy mod inactive.
For CCC(=O)Nc1nc2cc(OC)ccc2s1 the results were Ins promoter up inactive, Dynein transport inactive, Insulin prom inh inactive and Autophagy mod inactive.
For C/C(=N\NC(=O)CC#N)C1COc2ccccc2O1 (stereo not drawn) the results were Ins promoter up inactive, Dynein transport inactive, Insulin prom inh inactive and Autophagy mod inactive.
Screening Cc1cc(NC(=O)c2cc3cccc([N+](=O)[O-])c3[nH]2)ccc1F returned Ins promoter up inactive and Dynein transport inactive.
Screening Cc1ccc(SCc2cc(-c3ccc(Cl)cc3)no2)cc1 returned Ins promoter up 3.1 and Autophagy mod inactive.
Screening CC1CCN(CC(=O)Nc2ccc(N3CCCCCC3)cc2)CC1 returned Ins promoter up inactive, Dynein transport inactive and Autophagy mod inactive.
For Cc1noc(C)c1CS(=O)(=O)c1ccc(Br)cc1 the results were Ins promoter up 3.2, Dynein transport inactive, Insulin prom inh inactive and Autophagy mod inactive.
Screening CCOC(=O)c1cc(C(=O)OCC)c(=O)[nH]c1N1CCCCC1 returned Ins promoter up inactive, Dynein transport inactive and Autophagy mod inactive.
For COc1ccc(-c2nnc(SCC(=O)Nc3sc4c(c3C#N)CCCC4)n2-c2ccccc2)cc1 the results were Ins promoter up inactive, Dynein transport inactive, Insulin prom inh inactive and Autophagy mod active.
`Cc1ccc(S(C)(=O)=NC(=O)NC(=O)c2c(F)cccc2Cl)cc1` (stereo not drawn) gave Ins promoter up inactive and Dynein transport inactive.
Screening CCOC(=O)c1cnc2ccc(C(=O)OC)cc2c1Nc1ccc2c(c1)OCCO2 returned Dynein transport inactive, Insulin prom inh inactive and Autophagy mod active.
O=C(O)c1nccnc1C(=O)Nc1ccccc1-c1ccccc1 was read as Dynein transport inactive.
CC/C(=N/Nc1ccc(Cl)cc1)c1cnnc(SC)n1 was read as Ins promoter up inactive, Dynein transport inactive, Insulin prom inh inactive and Autophagy mod inactive.
Screening O=C(O)c1cccc(NC(=S)N/N=C/c2cccc(O)c2)c1 returned Ins promoter up inactive, Dynein transport inactive, Insulin prom inh 77.8 and Autophagy mod inactive.
